# Measured values as given in ChEMBL document CHEMBL1135476, “Synthesis and structure-activity relationship study of potent trypanocidal thio semicarbazone inhibitors of the trypanosomal cysteine protease cruzain” (J Med Chem, 2002).
# Key:
# [1] = target: Cruzipain (Trypanosoma cruzi, UniProt P25779); test: Inhibitory activity against Trypanosoma cruzi cathepsin L-like protease (cruzain) was determined using purified recombinant protein
# In short: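 Purified recombinant cruzain (1 nM) preincubated 5 min at room temperature with inhibitor (20-50000 nM; seven concentrations) in 100 mM sodium acetate, 5 mM DTT, pH 5.50. DMSO 0.7% in assay. IC50 read graphically from linear portion of inhibition vs log[I], at least two points in linear range.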
# [2] = tested on: Trypanosoma cruzi; test: Tested for the trypanocidal property against infected host cells (Trypanosoma cruzi) using a cell culture assay.; format: functional
# In short: (§1)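 Irradiated (5000 rad) J774 macrophages were plated 24 h before infection with ~10^6 T. cruzi Y-strain trypomastigotes per well; the trypomastigotes came from BESM cell culture supernatants. Parasites were removed at 2 h, then compound was given at 10 μM (stocks 10 mM in DMSO) in RPMI-1640 with FCS at 37 °C, 5% CO2, refreshed every 48 h. DMSO blank served as control. Cultures were followed by phase microscopy for up to […], scoring intracellular cycle duration and host-cell survival and toxicity.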
# [3] = tested on: Trypanosoma cruzi; test: Trypanocidal activity in infected host cells; format: functional; in short: as §1
# [4] = tested on: Trypanosoma cruzi; test: Tested for the trypanocidal property against infected host cells (Trypanosoma cruzi) using a cell culture assay; format: functional; in short: as §1
# Chain of Cruzipain (P25779 whole entry): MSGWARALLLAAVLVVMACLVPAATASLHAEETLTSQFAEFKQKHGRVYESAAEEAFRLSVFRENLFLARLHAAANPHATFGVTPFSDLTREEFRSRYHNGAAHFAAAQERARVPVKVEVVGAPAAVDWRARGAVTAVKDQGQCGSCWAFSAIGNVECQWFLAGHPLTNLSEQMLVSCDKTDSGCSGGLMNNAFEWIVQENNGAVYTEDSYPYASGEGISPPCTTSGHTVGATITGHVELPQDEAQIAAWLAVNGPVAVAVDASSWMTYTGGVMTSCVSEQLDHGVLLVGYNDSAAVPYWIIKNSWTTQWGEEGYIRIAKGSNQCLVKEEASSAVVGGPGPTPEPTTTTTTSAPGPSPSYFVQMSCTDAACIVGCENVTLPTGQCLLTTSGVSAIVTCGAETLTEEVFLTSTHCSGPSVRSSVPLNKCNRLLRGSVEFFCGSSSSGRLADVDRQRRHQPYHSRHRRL
IC50 [1],Compound,further results
> 10000 nM,COc1ccc(/C=N/NC(N)=S)cc1O,–
> 10000 nM,NC(=O)N/N=C/c1ccc(-c2ccc(Cl)cc2)o1,–
–,CC/C(=N\N=C(\N)S)c1cccc(Br)c1,Cell survived [2]: >46 days
> 10000 nM,FC(F)(F)c1ccc(NC(=S)N2CCC(c3cccc(Br)c3)=N2)cc1,–
> 10000 nM,CC/N=C(\S)N1CCC(c2cccc(Br)c2)=N1,–
> 10000 nM,C/C(=N\NC(N)=O)c1cccc(Cl)c1,–
> 10000 nM,CC/C(=N\N=C(/S)Nc1ccccc1)c1cccc(Br)c1,–
> 10000 nM,S=C(NCc1ccco1)N1CCC(c2cccc(Br)c2)=N1,–
140 nM,N/C(S)=N/N=C/c1ccc(-c2cccc(Cl)c2)o1,–
> 10000 nM,CN(C)c1ccc(/C=N/N=C(/N)S)c2ccccc12,–
> 10000 nM,C/C(=N\NC(N)=O)c1cccc(C(F)(F)F)c1,–
–,CC1CN(C(=N)S)N=C1c1cccc(Br)c1 (stereo not drawn),Cell survived [3]: >22 days
460 nM,N/C(S)=N/N=C/c1ccc(Cl)c(Cl)c1,–
560 nM,N/C(S)=N/N=C/c1cc(Cl)cc(Cl)c1,–
> 10000 nM,C/C(=N\NC(N)=O)c1ccc(Cl)c(Cl)c1,–
> 10000 nM,CC/C(=N\N=C(\N)S)c1ccccc1,–
> 10000 nM,CC/C(=N\N=C(/S)NC)c1cccc(Br)c1,–
> 10000 nM,CC/C(=N\NC(N)=O)c1cccc(C(F)(F)F)c1,–
> 10000 nM,CC/C(=N\NC(N)=O)c1cccc(Cl)c1,–

IC50 [1],Compound,further results
–,C/C(=N\N=C(\N)S)c1cccc(Br)c1,Cell survived [3]: 22 days
> 10000 nM,NC(=O)N/N=C/c1ccc(-c2cccc(Cl)c2)o1,–
> 10000 nM,CC/C(=N\N=C(\N)S)c1ccc2cc(OC)ccc2c1,–
> 10000 nM,CC/C(=N\NC(N)=O)c1cc(C(F)(F)F)cc(C(F)(F)F)c1,–
3800 nM,C/C(=N\N=C(\N)S)c1ccc(Br)s1,–
> 10000 nM,CC/C(=N\N=C(\N)S)c1ccc(Br)cc1,–
280 nM,NC(=S)N/N=C/c1ccc(-c2ccc(Br)cc2)o1,–
1900 nM,C/C(=N\N=C(\N)S)c1ccc(Cl)s1,–
> 10000 nM,C/C(=N\N=C(\N)S)c1ccccc1Cl,–
> 10000 nM,CC/C(=N\N=C(\N)S)c1ccc(Cl)cc1Cl,–
> 10000 nM,N=C(S)N/N=C/c1ccccc1C(F)(F)F,–
> 10000 nM,C/C(=N\NC(N)=O)c1cccc(Br)c1,–
1700 nM,FC(F)(F)c1cccc(NC(=S)N2CCC(c3cccc(Cl)c3)=N2)c1,–
> 10000 nM,CCC(NNC(N)=S)c1cccc(Br)c1 (stereo not drawn),–
480 nM,N=C(S)N/N=C/c1cccc(C(F)(F)F)c1,–
320 nM,N=C(S)N/N=C/c1cc(C(F)(F)F)cc(C(F)(F)F)c1,–
3900 nM,C/C(=N\N=C(\N)S)c1ccccc1Br,–
> 10000 nM,CC/C(=N\N=C(/S)NCc1ccco1)c1cccc(Br)c1,–
> 10000 nM,S=C(Nc1ccccc1)N1CCC(c2cccc(Br)c2)=N1,–

IC50 [1],Compound,further results
> 10000 nM,CC/N=C(\S)N/N=C(\CC)c1cccc(Br)c1,–
> 10000 nM,C/N=C(\S)N1CCC(c2cccc(Br)c2)=N1,–
> 10000 nM,N/C(S)=N/N=C/c1cc(C#Cc2ccccc2)cs1,–
> 10000 nM,C/C(=N\N=C(\N)S)c1ccc(N2CCOCC2)cc1,–
> 10000 nM,CC/C(=N\N=C(/S)NC(C)C)c1cccc(Br)c1,–
> 10000 nM,CC/C(=N\N=C(\N)S)c1ccc(OC)cc1,–
1400 nM,CCCCCCNC(=S)N1CCC(c2cccc(Br)c2)=N1,–
> 10000 nM,CC/C(=N\NC(N)=O)c1ccc(Cl)c(Cl)c1,–
> 10000 nM,CC/C(=N\NC(N)=O)c1cccc(Br)c1,–
> 10000 nM,CC/C(=N\N=C(/S)NCCN1CCNCC1)c1cccc(Br)c1,–
7000 nM,Cn1nc(C(F)(F)F)cc1-c1ccc(/C=N/N=C(/N)S)s1,–
> 10000 nM,S=C(NCCN1CCOCC1)N1CCC(c2cccc(Br)c2)=N1,–
> 10000 nM,NC(=O)N/N=C/c1ccc(-c2ccc(Br)cc2)o1,–
> 10000 nM,CC/C(=N\N=C(\N)S)c1cccc(F)c1,–
> 10000 nM,COc1cccc(/C(C)=N/N=C(/N)S)c1,–
> 10000 nM,CC(C)/N=C(\S)N1CCC(c2cccc(Br)c2)=N1,–
> 10000 nM,CC/C(=N\N=C(\N)S)c1ccc(Cl)cc1,–
> 10000 nM,N/C(S)=N/N=C/c1cccc(Cl)c1Cl,–
2800 nM,N/C(S)=N/N=C/c1cccn1S(=O)(=O)c1ccccc1,–

Compound,IC50 [1],further results
NC(=S)N1CCC(c2cccc(Br)c2)=N1,200 nM,Cell survived [3]: 5 days
N/C(S)=N/N=C/c1ccc(-c2ccc(Cl)cc2)o1,300 nM,Cell survived [4]: 15 days
NC(=S)N1CCC(c2ccc(Cl)c(Cl)c2)=N1,60 nM,Cell survived [3]: >41 days
C/C(=N\N=C(\N)S)c1cccc(C(F)(F)F)c1,170 nM,Cell survived [3]: 15 days
C/C(=N\N=C(\N)S)c1cc(C(F)(F)F)cc(C(F)(F)F)c1,60 nM,Cell survived [3]: 7 days
NC(=S)N1CCC(c2cccc(Cl)c2)=N1,270 nM,Cell survived [3]: 5 days
CC1CN(C(=N)S)N=C1c1cccc(Cl)c1 (stereo not drawn),230 nM,Cell survived [3]: >41 days
S=C(Nc1cccc(Cl)c1)N1CCC(c2cccc(Br)c2)=N1,1000 nM,Cell survived [3]: 5 days
C/C(=N\N=C(\N)S)c1ccc(Cl)c(Cl)c1,50 nM,Cell survived [3]: >41 days
CC/C(=N\N=C(\N)S)c1cccc(Cl)c1,220 nM,Cell survived [2]: 22 days
COc1ccc2ccccc2c1/C=N/N=C(/N)S,560 nM,Cell survived [2]: 5 days
CC1CN(C(=N)S)N=C1c1cccc(C(F)(F)F)c1 (stereo not drawn),40 nM,Cell survived [3]: >41 days
CC1CN(C(=N)S)N=C1c1ccc(Cl)c(Cl)c1 (stereo not drawn),70 nM,Cell survived [3]: 15 days
N=C(S)N1CCC(c2cccc(C(F)(F)F)c2)=N1,80 nM,Cell survived [3]: 5 days
N/C(S)=N/N=C/c1cccc(Br)c1,1300 nM,Cell survived [3]: 8 days
CC/C(=N\N=C(\N)S)c1ccc(Cl)c(Cl)c1,20 nM,Cell survived [3]: 9 days
CC/C(=N\N=C(\N)S)c1cccc(C(F)(F)F)c1,50 nM,Cell survived [2]: >41 days
CC/C(=N\N=C(\N)S)c1cc(C(F)(F)F)cc(C(F)(F)F)c1,20 nM,Cell survived [3]: 20 days
COc1ccccc1-c1ccc(/C=N/N=C(/N)S)o1,280 nM,Cell survived [4]: 8 days
CC/C(=N\N=C(/S)Nc1ccc(C(F)(F)F)cc1)c1cccc(Br)c1 (stereo in doubt),> 10000 nM,–
CC/C(=N\N=C(/S)Nc1ccc(C(F)(F)F)cc1)c1cccc(Br)c1 (stereo in doubt; 5c),1600 nM,Cell survived [3]: 5 days
